These results are taken from ChEMBL document CHEMBL3632592, “Identification of Highly Promising Antioxidants/Neuroprotectants Based on Nucleoside 5'-Phosphorothioate Scaffold. Synthesis, Activity, and Mechanisms of Action” (J Med Chem, 2015).

The source made the active and inactive calls. The calls are words filed in the database; no cut-off is given here.

Common to all, as to format: functional, cell-based
One test concerns NTERA2. As to the kind of experiment: Antioxidant activity in human NTERA2 cells assessed as inhibition of Fe2+-induced reactive oxygen species formation at 0.01 to 25 uM after 1 hr by DCFH-DA dye-based fluorometric analysis in presence of P2Y1R antagonist MRS2179. The procedure, abridged:
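Ntera-2 cells (DMEM, seeded 24 h) were preincubated 20 min with 40 µM P2Y1 antagonist MRS2179. They were then loaded with DCFH-DA and treated with compound at 0.01–25 µM, with oxidation started by FeSO4 (final 0.16 µM). DCF fluorescence 485/530 nm, 1 h at 37 °C. Three independent experiments in triplicate.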

In the next test the test system is PC-12. As to the kind of experiment: Antioxidant activity in rat PC12 cells assessed as inhibition of Fe2+-induced reactive oxygen species formation at 0.01 to 25 uM after 1 hr by DCFH-DA dye-based fluorometric analysis in presence of P2Y12R antagonist 2-MeS-AMP. The procedure, abridged:
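PC12 cells (DMEM, seeded 24 h) were preincubated 20 min with 50 µM P2Y12 antagonist 2-MeS-AMP. They were then loaded with DCFH-DA, given test compound at 0.01–25 µM, and oxidised with FeSO4 (final 0.16 µM). DCF fluorescence 485/530 nm over 1 h at 37 °C. ROS inhibition compared with no-antagonist control; three independent experiments in triplicate.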

For test [1], the system named is Cerebral cortex neuron. The test is described as follows: Neuroprotective activity against Fe2+-induced morphological changes in rat primary cortical neurons at 0.2 to 100 uM after 24 hrs by light microscopic analysis. The procedure, abridged: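 Primary rat cortical neurons were exposed to 3 µM FeSO4 for 24 h, with compound at 0.2, 5 and 100 µM. Morphology (cell number, extensions, cytoskeleton) was examined by light microscopy at 100×.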

Test [2] relates to Cerebral cortex neuron. As to the kind of experiment: Neuroprotective activity against Fe2+-induced oxidative damage in rat primary cortical neurons assessed as cell viability at 0.01 to 25 uM after 24 hrs by MTT assay. The method, boiled down: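 Rat (1-day-old) cortical neurons were grown serum-free in DMEM/F12 with B-27 on poly-ornithine, treated with Ara-C and cultured 5 d. Cells were pretreated with nucleotide (0.01–25 µM), then exposed to FeSO4 3 µM final for 24 h. MTT 1 mg/mL was added for 2 h at 37 °C, formazan dissolved in DMSO, A550 read. Viability given as % of vehicle control; three independent experiments in triplicate.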
(Formazan colour is commonly taken as a measure of viable cells.)

Turning to `CSc1nc(N)c2ncn([C@@H]3O[C@H](COP(=O)(S)OP(=O)(O)O)[C@@H](O)[C@H]3O)c2n1` (stereo in doubt; 7A), the inhibition result in the test on NTERA2 and in the test on PC-12 was “inactive” throughout. Moreover, in the test on Cerebral cortex neuron [1], the result was Active.
As to `CSc1nc(N)c2ncn([C@@H]3O[C@H](COP(=O)(S)OP(=O)(O)O)[C@@H](O)[C@H]3O)c2n1` (stereo in doubt; 7B), the result in the test with Cerebral cortex neuron [2] was Active.
